High-throughput results: PubChem BioAssay, Sanford-Burnham Center for Chemical Genomics
The list is not random: actives were taken first. Their share in the collection is about 2.4%.
STEP block: STEP phosphatase inhibitors, primary screen, biochemical, fluorescence intensity, uHTS | inhibition, % at 20 µM | Tyrosine-protein phosphatase non-receptor type 5 (Homo sapiens), P54829 | AID 588621, 2011 | 360,000 tested, 0.25% active | recombinant STEP, OMFP fluorogenic substrate;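 active = inhibition at 20 µM, scaled per plate between control wells, above about 37%, limit read from the data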;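 note: 0% = DMSO with enzyme and substrate and 100% = substrate only without enzyme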
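Material: STEP (striatal-enriched tyrosine phosphatase) enzyme, cell-free | Medium: 50 mM Bis-Tris pH 6.0 with 2.5 mM DTT and 0.005% Tween 20 | Read-out: Percent inhibition scaled to no-enzyme and uninhibited-enzyme controls, plate-pattern corrected | Signal: Fluorescence read at 480 nm ex / 540 nm em | Times: 20 min reaction, room temperature, in the dark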
NadD block: inhibitors of S. aureus NadD, primary screen, biochemical, colorimetric, uHTS; 360,000 tested, 0.78% active; purified NadD enzyme, colorimetric absorbance read-out; Nicotinate-nucleotide adenylyltransferase NadD (Staphylococcus aureus N315); inhibition, % at 20 µM; in the data active = inhibition above about 26%
DNMT1 block: human DNMT1 methyltransferase inhibitors, primary screen, biochemical, molecular beacon, fluorescence, HinP1I cleavage, uHTS. AID 588458, 2011. inhibition (reported as % activation of signal), % at 10 µM. DNA (cytosine-5)-methyltransferase 1 (Homo sapiens), P26358. 360,000 tested, 0.83% active; in the data active = inhibition above about 50%
Target sequence (P26358 504-1616 limits assumed): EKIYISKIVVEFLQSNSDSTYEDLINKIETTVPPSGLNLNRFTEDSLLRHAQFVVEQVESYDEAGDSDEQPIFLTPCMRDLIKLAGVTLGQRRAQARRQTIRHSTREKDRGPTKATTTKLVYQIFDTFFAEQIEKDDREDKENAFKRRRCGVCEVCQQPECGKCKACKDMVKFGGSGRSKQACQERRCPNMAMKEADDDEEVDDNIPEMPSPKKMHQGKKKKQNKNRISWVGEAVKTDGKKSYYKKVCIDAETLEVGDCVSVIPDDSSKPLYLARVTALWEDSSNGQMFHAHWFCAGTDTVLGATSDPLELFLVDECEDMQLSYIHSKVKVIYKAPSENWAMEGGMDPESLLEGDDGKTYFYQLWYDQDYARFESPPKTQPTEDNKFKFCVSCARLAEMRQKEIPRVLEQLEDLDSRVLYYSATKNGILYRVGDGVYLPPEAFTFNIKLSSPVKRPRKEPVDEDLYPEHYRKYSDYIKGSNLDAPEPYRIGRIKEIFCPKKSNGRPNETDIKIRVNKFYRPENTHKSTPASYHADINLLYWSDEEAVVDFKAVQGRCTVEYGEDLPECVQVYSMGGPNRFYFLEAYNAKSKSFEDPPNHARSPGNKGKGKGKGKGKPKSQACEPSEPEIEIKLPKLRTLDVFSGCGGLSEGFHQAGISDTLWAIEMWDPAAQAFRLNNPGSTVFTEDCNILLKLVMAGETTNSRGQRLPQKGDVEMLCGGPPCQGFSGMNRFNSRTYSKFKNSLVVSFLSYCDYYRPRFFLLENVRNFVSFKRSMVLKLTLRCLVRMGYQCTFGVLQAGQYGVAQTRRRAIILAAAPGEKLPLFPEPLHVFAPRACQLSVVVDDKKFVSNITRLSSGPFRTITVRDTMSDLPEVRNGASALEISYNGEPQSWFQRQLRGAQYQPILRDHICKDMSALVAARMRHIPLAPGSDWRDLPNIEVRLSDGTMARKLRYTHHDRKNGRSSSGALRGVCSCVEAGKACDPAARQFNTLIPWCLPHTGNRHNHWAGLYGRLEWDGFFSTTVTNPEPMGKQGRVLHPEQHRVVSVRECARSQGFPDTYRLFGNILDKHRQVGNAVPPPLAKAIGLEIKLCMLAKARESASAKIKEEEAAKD
SUMO1 PPI mod: modulators of SUMO1 protein-protein interactions, primary screen, biochemical, uHTS; AID 602429, 2012; inhibition, % at 20 µM; 360,000 tested, 0.33% active; Small ubiquitin-related modifier 1 (Homo sapiens), P63165; SUMO1 binding to a labelled peptide, TR-FRET, 1 h; in the data active = inhibition above about 37%
LMPTP inh: LMPTP phosphatase inhibitors, primary screen, biochemical, fluorescence intensity, uHTS | recombinant LMPTP-A, OMFP fluorogenic substrate | 360,000 tested, 0.22% active | inhibition, % at 20 µM | Low molecular weight phosphotyrosine protein phosphatase (Homo sapiens), P24666 | AID 651560, 2012;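 active = compounds that cut the enzyme signal by at least half of the control window in the single-dose screen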;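 note: plate controls were DMSO wells with enzyme plus substrate for no effect and substrate without enzyme for full effect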
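Assay system: LMPTP-A enzyme. Input: 0.625 nM LMPTP-A final. Probe or stimulus: 400 µM OMFP. Compound dosing: single 20 µM dose. Schedule: 50 min dark incubation at room temperature. Detection: fluorescence intensity of OMFP turnover product. Read-out: percent inhibition versus substrate-only and uninhibited controls. Benchmarks: no-enzyme low control, uninhibited high control.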
Scp1 inh: Scp-1 phosphatase inhibitors, primary screen, biochemical, colorimetric, uHTS | Carboxy-terminal domain RNA polymerase II polypeptide A small phosphatase 1 (Homo … | Recombinant Scp1, phosphopeptide, malachite green phosphate absorbance | inhibition, % at 20 µM | 340,000 tested, 0.88% active | AID 493091, 2011;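 active = inhibition above about 50% at 20 µM, limit read from the data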;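 note: plate controls were DMSO wells with enzyme for no effect and wells lacking enzyme for full effect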
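Incubation: 45 min enzyme reaction at room temperature / System: truncated SCP-1 phosphatase (76-261aa) / Reagent: Phospho 17-mer peptide substrate / Buffer or medium: Acidic Tris acetate buffer with magnesium and detergent / Signal: absorbance at 630 nm / Doses: one concentration, 20 µM, with 1.0% DMSO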
Scp-1 conf: Scp-1 phosphatase inhibitors, retest, confirmation, biochemical, colorimetric, single concentration; shares compounds with Scp1 inh; recombinant SCP-1 catalytic domain, phosphate release, malachite green absorbance; inhibition, % at 20 µM; 2,500 tested, 61% active; AID 540281, 2011;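 note: plate controls were DMSO with enzyme for no effect and buffer wells lacking enzyme for full effect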
MG interference: colorimetric readout interference by compounds, confirmation, artefact control for Scp-1 inhibitor project, biochemical, single concentration | 2,500 tested, under 10 active | AID 540313, 2011 | apparent inhibition (interference), % at 20 µM | Colorimetric interference counterscreen, malachite green absorbance 630 nm | shares compounds with Scp1 inh;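 note: compounds added after enzyme reaction finished so only phosphate colour detection is probed; plate controls were DMSO wells with completed Scp-1 reaction for no effect and substrate wells lacking enzyme for full effect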
Scp1 DSF: Scp-1 binding by thermal shift, confirmation, orthogonal assay for Scp-1 inhibitor project, biophysical, differential scanning fluorimetry; 1,500 tested, 25% active; Recombinant SCP1, Sypro Orange thermal shift Tm; thermal shift relative to vanadate control, % at 40 µM; shares compounds with Scp1 inh;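 active = substances whose mean melting-temperature shift, as a percentage of the reference inhibitor's shift, reaches about 5.3%, limit read from the data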;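 note: 0% = Tm of DMSO wells and 100% = Tm with sodium orthovanadate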
* = called active by the depositor; ! = repeats disagree.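 Rule for the calls, unless noted: active = inhibition of at least 30% at 20 µM; inactive = the rest.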

For CCC1(c2ccc(N)cc2)CCC(=O)NC1=O (configuration not stated) the results were STEP block 0, NadD block 3, DNMT1 block -1, SUMO1 PPI mod 0, LMPTP inh -1 and Scp1 inh -4.
COc1ccc(CN2CCNCC2)c(OC)c1OC was read as STEP block -3, NadD block -4, DNMT1 block 1, SUMO1 PPI mod -2, LMPTP inh -4, Scp1 inh 99*!, Scp-1 conf 95*, MG interference -10 and Scp1 DSF -14.
Screening COc1ccc(/C=C2\C(=O)NC(=S)N(C)C2=O)cc1C returned STEP block 95*, NadD block -3, DNMT1 block 94*, SUMO1 PPI mod 72*, LMPTP inh 0, Scp1 inh 100*, Scp-1 conf 70*, MG interference -16 and Scp1 DSF -9.
For Cc1nc2ccccc2c(=O)n1-c1ccc(C(=O)O)cc1 the results were STEP block -4, NadD block 1, DNMT1 block 2, SUMO1 PPI mod -2, LMPTP inh -1 and Scp1 inh -1.
For O=C(NN=Cc1ccc(N(CCCl)CCCl)cc1)c1cccc([N+](=O)[O-])c1 the results were STEP block 2, NadD block 5, DNMT1 block 23, SUMO1 PPI mod 13, LMPTP inh 33, Scp1 inh 93*, Scp-1 conf 72*, MG interference -11 and Scp1 DSF 3.
`O=P(Nc1cccnc1)(Oc1ccccc1Cl)Oc1ccccc1Cl` gave STEP block 2, NadD block -4, DNMT1 block -10, SUMO1 PPI mod -2, LMPTP inh 0 and Scp1 inh -3.
For O=C1NC(=S)NC(=O)C1=Cc1ccc(OCC(=O)N2CCCC2)cc1 the results were STEP block 1, NadD block -4, DNMT1 block 9, SUMO1 PPI mod 11, LMPTP inh 0, Scp1 inh 51*, Scp-1 conf 51*, MG interference -10 and Scp1 DSF -13.
For CNC(=O)OCc1n(C)cc[n+]1C the results were STEP block -3, NadD block 5, DNMT1 block 1, SUMO1 PPI mod 4, LMPTP inh -4, Scp1 inh 55*, Scp-1 conf 11 and MG interference -1.
For CC12CN3CCN(C1)CC(C)(C3)C2=NN the results were STEP block -1, NadD block -6, DNMT1 block 4, SUMO1 PPI mod 2, LMPTP inh -4 and Scp1 inh -7.
Screening C[N+]12CCC(CC1)C(=C(c1ccccc1)c1ccccc1)C2 returned STEP block -3, NadD block 11, DNMT1 block 5, SUMO1 PPI mod -3, LMPTP inh 0, Scp1 inh 94*, Scp-1 conf 78*, MG interference -20 and Scp1 DSF -17.
Screening O=c1c2ccccc2nc(-c2ccccc2)n1-c1ccccc1 returned STEP block -2, NadD block 0, DNMT1 block 2, SUMO1 PPI mod 3, LMPTP inh -2 and Scp1 inh -11.
`C[N+]1(C)CCc2cc3c(cc2[C@H]1[C@@H]1OC(=O)c2c1ccc1c2OCO1)OCO3` gave STEP block 2, NadD block 15, DNMT1 block -1, SUMO1 PPI mod 3, LMPTP inh -1, Scp1 inh 99*!, Scp-1 conf 82*, MG interference -15 and Scp1 DSF -24.
`CC(C)N1C(=O)CC2(CC[N+](C)(CCOC(=O)C(O)(c3ccccc3)c3ccccc3)CC2)C1=O` (configuration not stated) gave STEP block -2, NadD block 21, DNMT1 block 2, SUMO1 PPI mod 1, LMPTP inh -1, Scp1 inh 70*, Scp-1 conf 102*, MG interference -5 and Scp1 DSF -19.
CC[N+](C)(CC)CCCOC(=O)C(O)(c1ccccc1)C1CCCCC1 (configuration not stated) was read as STEP block -2, NadD block 18, DNMT1 block 6, SUMO1 PPI mod 3, LMPTP inh -2, Scp1 inh 102*, Scp-1 conf 79*, MG interference -19 and Scp1 DSF -5.
For CCCCCCn1c(O)c(C=NC2CCCCC2N)c(=O)[nH]c1=O (configuration not stated) the results were Scp1 inh -7.
For O=c1[nH]c(O)c(/C=C2/C=CC(c3cc(Cl)ccc3Cl)=N2)c(=O)[nH]1 the results were STEP block 0, NadD block 64*, DNMT1 block 17, SUMO1 PPI mod 57*, LMPTP inh 46, Scp1 inh -7, Scp-1 conf 25 and MG interference -20.
CN=C(SCc1ccccc1)c1c(O)n(C)c(=O)n(C)c1=O was read as STEP block -1, NadD block -2, DNMT1 block 0, SUMO1 PPI mod -5, LMPTP inh 0 and Scp1 inh 3.
Screening CSCCC(c1nnnn1-c1c(C)cccc1C)N1CCC(n2c(=O)[nH]c3ccccc32)CC1 (configuration not stated) returned STEP block 1, NadD block 11, DNMT1 block -9, SUMO1 PPI mod -3 and LMPTP inh 5.
